Wnt act = activates Wnt/beta-catenin signaling in a reporter cell assay. AID 743398. activator, plate reader. activation, % at 9.35 µM. 300,000 tested, 1.2% active; in the data active = activation above about 30%, passing the limit was not always enough;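 note: 0% = neutral control wells and 100% = positive control wells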
SR-BI uptake up = activators of SR-BI mediated HDL lipid uptake. activation, % at 12.5 µM. CHO ldlA[mSR-BI] cells, DiI-HDL uptake fluorescence, 3 h; 100 = double the neutral-control signal. 320,000 tested, 0.096% active. AID 504775;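 active = mean replicate activation of at least 60% and every replicate at or above 60%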;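 note: 0% = median plate neutral-control signal and 100% = twice that signal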
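system = CHO ldlA[mSR-BI] cells, LDL receptor-null, SR-BI overexpressing | medium = Ham's F12 with 0.5% BSA, HEPES 25 mM, pH 7.4 | probe or stimulus = DiI-HDL 10 µg/mL | compound dosing = single-point compound dose | incubation = compound exposure 3 h, 37 °C | technique = DiI fluorescence, bottom read | read-out = cell-associated DiI fluorescence as measure of HDL uptake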
HSF-1 act = increases HSF-1 driven luciferase reporter signal; activation, % at 9 µM; AID 504408; 300,000 tested, 1.7% active; NIH3T3-HGL HSF-1 luciferase reporter, MG132, 8 h; 100% = twice DMSO control signal;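 active = mean replicate activation of at least 50% with a set share of replicates each reaching 50%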;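 note: 0% = median of the neutral control wells and 100% = twice that signal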
MITF act = increases MITF-driven TRPM1 promoter luciferase signal | SK-MEL-5 TRPM1-promoter luciferase, 24 h; % of positive control, neutral wells = 0 | activation, % at 12.5 µM | 300,000 tested, 0.75% active | AID 588334;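 active = mean activation of at least 80% with every replicate also reaching 80%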;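 note: 0% = neutral control wells and 100% = parthenolide positive control wells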
SR-BI HDL uptake = mouse SR-BI HDL lipid transfer inhibition | Q61009 | 320,000 tested, 0.96% active | ldlA[mSR-BI] CHO cells, DiI-HDL uptake fluorescence, 3 h | inhibition, % at 12.5 µM;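 active = mean replicate inhibition of at least 70% and a set share of replicates each scoring 70 or more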;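 note: 0% = median of neutral control wells and 100% = median of positive control wells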
Target sequence (Q61009 whole entry, looked up): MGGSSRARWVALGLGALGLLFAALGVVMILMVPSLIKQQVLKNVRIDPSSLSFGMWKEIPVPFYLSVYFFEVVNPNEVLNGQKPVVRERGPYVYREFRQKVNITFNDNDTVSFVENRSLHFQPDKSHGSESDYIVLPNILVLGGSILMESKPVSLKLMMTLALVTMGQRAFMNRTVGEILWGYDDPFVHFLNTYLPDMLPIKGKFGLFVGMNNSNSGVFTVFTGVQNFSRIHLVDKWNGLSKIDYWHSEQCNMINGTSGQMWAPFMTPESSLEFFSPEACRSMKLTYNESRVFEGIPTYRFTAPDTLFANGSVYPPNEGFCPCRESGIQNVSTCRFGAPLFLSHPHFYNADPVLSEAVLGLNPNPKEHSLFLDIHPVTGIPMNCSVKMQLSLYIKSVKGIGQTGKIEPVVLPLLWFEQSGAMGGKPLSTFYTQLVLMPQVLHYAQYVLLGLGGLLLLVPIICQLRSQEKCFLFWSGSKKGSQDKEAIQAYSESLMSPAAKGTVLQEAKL
* = called active by the depositor; · = not tested or not shown. A selection: hits, their analogues and other compounds. The true share with any hit is near 3.6%.

SMILES	Wnt act	SR-BI uptake up	HSF-1 act	MITF act	SR-BI HDL uptake
Cc1ccc2c(COC(=O)c3ccc(NC(=O)CC#N)cc3)cc(=O)oc2c1C	4.4	17.4	55.7*	16.8	-17.4
COc1ccccc1NC(=O)CSc1c2c(nc3ccccc13)CCC2	·	-12.6	8.6	-7.3	12.6
CC(C)(C)N1C(=O)c2ccccc2NC(=O)C1C(=O)NCc1ccco1 (stereo not given)	-4.3	·	·	·	·
Cc1nc2ccccc2cc1OCc1ccc(Cl)cc1	·	-16.7	59.1*	·	16.7
O=c1c2ccccc2sc2nc(C3CCCCC3)n(Cc3ccco3)c(=O)c12	·	6.7	85.6*	·	-6.7
CCC(c1nnnn1Cc1ccccc1)N(Cc1ccco1)Cc1cc2cc(OC)ccc2[nH]c1=O (stereo not given)	13.5	-2.5	15.9	4.0	2.5
CCC1=NN(C(=O)c2cccc([N+](=O)[O-])c2)C(O)(c2ccc(C)cc2)C1 (stereo not given)	1.0	-76.0	14.2	·	76.0*
O=C(Nc1cccnc1)c1ccc(Oc2ccccc2)cc1	40.8*	23.3	19.2	51.9	-23.3
Cc1nnc(SCC(=O)Nc2cccc(S(=O)(=O)NC3=NCCCCC3)c2)n1Cc1ccccc1	-0.9	22.2	-3.9	-4.0	-22.2
COc1ccccc1OCC(=O)NCCSCc1ccccc1Cl	·	10.5	27.5	-9.4	-10.5
Cc1ccc(C)c(-n2ccnc2SCC(=O)Nc2cccc(S(=O)(=O)NC3=NCCC3)c2)c1	47.3*	2.3	·	-7.6	-2.3
COc1cc(/C=C2/C(=O)N(c3ccc([N+](=O)[O-])cc3)N=C2N2CCOCC2)ccc1O	3.1	-9.8	-5.8	-12.9	9.8
Nc1nc(N)c2cc(S(=O)(=O)c3ccc4ccccc4c3)ccc2n1	-1.6	·	·	·	·
COCCNC(=O)C(c1ccc(C)cc1)N(C(=O)CCC(=O)Nc1ccccn1)c1ccccc1C (stereo not given)	0.0	11.2	77.8*	12.7	-11.2
COc1ccc(S(=O)(=O)Nc2cccc3c2O[C@H](CN(C)C(=O)Nc2ccccc2)[C@@H](C)CN([C@H](C)CO)C3=O)cc1	1.9	-6.3	·	5.8	6.3
Cc1ccc(-c2nc3ccsc3c(=O)o2)cc1	50.2*	-1.3	42.9	-5.9	1.3
CCC(C)Sc1cc(-c2nc3ccccn3c2NC2CCCCC2)ccc1OC (stereo not given)	-21.9	65.9*	27.4	4.7	-65.8
Cc1nn2cc(-c3ccc(Cl)cc3)cnc2c1Cl	32.2*	-13.5	35.3	126.2*	13.5
Cc1ccc(C(C)C)cc1-n1nnc(-c2cccc(Cc3ccc4ccccc4c3)c2)c1C(C)O (stereo not given)	-7.3	·	·	·	·
Cc1cc(C)n(C(N)=NC(=O)c2ccccc2)n1	43.4*	·	·	·	·
CN[C@H]1C[C@@H](c2ccccc2)N(C(C)=O)C[C@H]1CO	-0.1	·	·	·	·
CC(=O)Nc1ccc(S(=O)(=O)N(C)CC(=O)N2CCN(C(=O)c3ccco3)CC2)cc1	4.1	-5.8	·	9.7	5.8
COc1cccc(CNC(=O)[C@H]2CCCN2C(=O)[C@H]2CCCN2C(=O)c2cccs2)c1	0.7	·	·	·	·
O=C(Nc1cccc(-c2cn3ccccc3n2)c1)c1cnccn1	7.8	-22.4	54.2*	-2.4	22.4
Cc1ccc(C(=O)CNc2ccc(C)c(Cl)c2)cc1	·	15.8	39.0	37.0	-15.8
SMILES	Wnt act	SR-BI uptake up	HSF-1 act	MITF act	SR-BI HDL uptake
O=C(N/N=C/c1ccc(O)cc1)c1cccc(C(F)(F)F)c1	-2.5	-20.0	2.0	7.3	20.0
Cc1cc(C)c2[nH]c(=O)c(CN(CC3CCCO3)S(=O)(=O)c3ccc4c(c3)OCCO4)cc2c1 (stereo not given)	·	11.1	59.5*	-6.9	-11.1
CCOC(=O)c1cc2c(c(-c3ccccc3)n1)[C@@H](CCO)N(S(=O)(=O)C(C)(C)C)C2	-0.7	44.7	·	4.3	-44.7
COC(=O)c1ccc(-c2cc3onc(-c4ccccc4)c3c(=O)n2C)cc1	30.7*	-12.5	·	38.5	12.5
O=C(NC1CCC(O)CC1)c1cc(-c2ccc(Cl)cc2)nc2ccccc12 (stereo not given)	2.4	-76.8	·	16.2	76.8*
Cc1cccc(NC(=S)N/N=C/C(C)c2ccccc2)c1C (stereo not given)	33.8*	11.2	22.8	-4.1	-11.2
CCn1c(O)c(C#N)c(C)cc1=O	47.7*	16.4	8.6	·	-16.4
O=C(COC(=O)Cc1ccc(Cl)c(Cl)c1)NCCc1ccccc1	-0.8	·	·	·	·
CCOC(=O)C1CSCCS(=O)(=O)N1Cc1ccc(F)cc1 (stereo not given)	-1.2	·	·	·	·
CCS(=O)(=O)C(=C1NCCO1)S(=O)(=O)CC	·	4.2	51.7*	-2.2	-4.2
Cc1cc(C)c(NN=c2c(=O)c3ccccc3c2=O)c(C)c1	21.0	58.6	67.3*	116.0*	-58.6
O=C(Nc1ccccc1)c1ccc(C(=O)Nc2ccccc2)nc1	43.7*	-16.6	17.8	55.1	16.6
COc1ccc(-n2nc(C(=O)NCC(=O)N3CCN(c4ccccc4)CC3)c3ccccc3c2=O)c(OC)c1	4.7	·	23.4	97.5*	·
COc1ccc(C(=O)N[C@H](C(=O)OCCCOC(=O)[C@@H](NC(=O)c2ccc(OC)cc2)C(C)C)C(C)C)cc1	-1.7	-53.6	·	-11.6	53.6
Cc1nnc(SCCC(C)C)[nH]c1=O	-1.2	95.8*	-3.4	·	-95.8
N#CC1=C(N)Oc2c(oc(CO)cc2=O)C1c1ccsc1 (stereo not given)	·	-24.0	6.9	·	24.0
CSc1ccc(/C=N/NC(=O)c2cc(O)cc(O)c2)cc1	34.5*	8.9	·	36.1	-8.9
Nc1nc(Nc2ccccc2F)nc(N2CCCC2)c1[N+](=O)[O-]	26.9	-50.6	33.0	87.8*	50.6
COc1ccc(C(C)=O)cc1Cn1c(C)c(C(=O)NCCC#N)sc1=O	-0.5	·	·	·	·
O=C(c1cc(-c2ccc(F)cc2)on1)N1CCOCC1	0.0	·	43.7	·	·
COc1cc(OC)c(OC)cc1CN(C)CCc1ccccn1	·	14.2	73.8*	5.4	-14.2
COC(=O)C1=CN(c2ccc3c(c2)OCO3)C(N)=C(C#N)C1c1ccc(-c2ccccc2)cc1 (stereo not given)	-8.0	·	·	·	·
Clc1ccc(/C=N/Nc2ccccn2)cc1	56.4*	-17.3	45.7	31.3	17.3
O=[N+]([O-])c1ccc(COc2ccccc2CO)cc1	12.4	·	·	·	·
CCN(CC)C(=O)c1ncn2c1C(=O)NC[C@@H]2C	-2.0	·	·	·	·
Nc1ccccc1-n1cccc1	61.5*	-0.3	-12.6	·	0.3
CN(C)C1=NCCN1CC1CCCCC1	-0.4	17.2	·	6.2	-17.2
Cc1[nH]nc2c1C(c1ccc(Br)cc1)N(Cc1ccccc1)C2=O (stereo not given)	-2.7	·	·	·	·
